A selection: hits, their analogues and other compounds. The true share with any hit is near 1%.
PME-1 inh = PME-1 (human) inhibition. hit rate 0.53% among 320,000. recombinant PME-1, FP-Rh probe fluorescence polarization. Q9Y570. inhibition, % at 5.9 µM. AID 2130;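 active = inhibition above the campaign mean of all compounds plus 3 SD, cut at about 26% in these data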;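 also: competitive labeling of PME-1 active site by serine hydrolase directed probe; 0% = PME-1 with DMSO and 100% = wells lacking PME-1 enzyme; inhibitors block probe labeling so polarization falls and inhibition rises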
LYPLA1 counter = blocks human lysophospholipase 1, a PME1 counter-screen | O75608 | recombinant LYPLA1, FP-Rh probe fluorescence polarization | inhibition, % at 5.9 µM | hit rate 0.16% among 320,000 | AID 2174;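 active = inhibition above the mean of all tested compounds plus 3 SD, set per campaign, cut at about 14% in these data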;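 also: inhibitors block serine hydrolase probe labeling of LYPLA1 so polarization falls; 0% = enzyme with DMSO and 100% = wells lacking LYPLA1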
LYPLA2 inh = counter-screen for PME1 inhibitors: inhibitors of human LYPLA2 | O95372 | recombinant LYPLA2, FP-Rh probe fluorescence polarization | inhibition, % at 5.9 µM | hit rate 0.38% among 320,000 | AID 2177;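 active = inhibition above the screen-wide mean plus 3 SD, limit set per campaign, cut at about 26% in these data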;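 also: 0% = LYPLA2 with DMSO and 100% = wells lacking LYPLA2 enzyme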
procasp3 activ = activators of human procaspase-3; P42574; recombinant procaspase-3 D3A, Ac-DEVD-pNA absorbance 405 nm; activation, % at 8.5 µM; hit rate 0.11% among 330,000; AID 463141;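 active = activation above the mean of all tested compounds plus 3 SD, cut at about 21% in these data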;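 also: 0% = DMSO alone and 100% = DMSO wells spiked with extra 5 µM PC-3 D3A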
Target sequence (P42574 whole entry D9A/D28A/D175A): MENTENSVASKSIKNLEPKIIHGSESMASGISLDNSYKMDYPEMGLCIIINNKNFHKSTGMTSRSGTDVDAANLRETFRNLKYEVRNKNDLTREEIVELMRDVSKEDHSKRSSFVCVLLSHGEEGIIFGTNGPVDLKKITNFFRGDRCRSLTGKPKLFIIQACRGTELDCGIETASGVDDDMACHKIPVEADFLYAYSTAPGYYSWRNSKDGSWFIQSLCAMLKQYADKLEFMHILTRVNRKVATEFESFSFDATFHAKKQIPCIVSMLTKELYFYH
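Test system: Procaspase-3 D3A mutant, all three cleavage aspartates alanine | Dosing: Single dose, 8.5 µM nominal compound, 0.8% DMSO | Schedule: 1 h preincubation, 2 h reaction | Technique: 405 nm absorbance of p-nitroaniline, reads at 0 and 120 min | Repeats: One well per compound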
Fam108B inh = counter-screen for RBBP9 inhibitors: inhibitors of mouse Fam108B; hit rate 0.33% among 300,000; inhibition, % at 9.51 µM; recombinant Fam108B, FP-Rh probe fluorescence polarization;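 active = inhibition above the screen mean inhibition plus 3 SD, computed separately per campaign, cut at about 18% in these data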;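 also: inhibitors lower polarization as less probe binds the enzyme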
procasp7 counter = counter-screen for procaspase-3 activators: activators of human procaspase-7; P55210; recombinant procaspase-7, Ac-DEVD-pNA absorbance 405 nm; D23A/D198A/D206A triple mutant, cannot self-cleave; scale: DMSO 0, 5 µM enzyme 100; activation, % at 8.5 µM; hit rate 0.093% among 330,000; AID 463210;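 active = percent activation above the screen-wide mean plus 3 SD, cut at about 25% in these data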
Target sequence (P55210 whole entry D23A/D198A/D206A): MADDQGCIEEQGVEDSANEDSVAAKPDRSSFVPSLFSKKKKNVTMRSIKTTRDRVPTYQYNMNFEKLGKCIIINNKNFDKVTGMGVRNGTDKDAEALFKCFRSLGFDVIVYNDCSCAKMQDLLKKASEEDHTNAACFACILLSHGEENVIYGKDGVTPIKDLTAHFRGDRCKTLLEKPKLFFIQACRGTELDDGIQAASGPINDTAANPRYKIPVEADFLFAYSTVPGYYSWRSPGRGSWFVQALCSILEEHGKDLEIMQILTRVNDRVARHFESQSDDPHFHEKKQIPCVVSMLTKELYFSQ
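Assay system: Uncleavable procaspase-7 mutant enzyme / Input: 2 µM procaspase-7 mutant as dispensed / Dosing: single nominal 8.5 µM compound dose, 0.8% DMSO final / Timing: 1 h enzyme–compound preincubation and 2 h substrate reaction, both 25 °C / Detection: p-Nitroaniline absorbance at 405 nm, read at 0 and 120 min / Replication: singlicate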
PC3 dual counter = counter-screen for dual procaspase-3/7 activators: human procaspase-3 activation; shares compounds with procasp7 counter; recombinant PC-3 D3A, Ac-DEVD-pNA absorbance 405 nm; aspartates 9, 28, 175 changed to alanine; 100% = enzyme control; activation, % at 8.5 µM; 290 tested, under 10 active;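 active = mean percent activation across triplicates above a set limit taken from the earlier primary procaspase-3 screen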;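 also: 0% = DMSO wells and 100% = DMSO wells with 5 µM added PC-3 D3A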
Procasp7 act = procaspase-7 (human) activation, dual activator confirmation; shares compounds with procasp7 counter; recombinant procaspase-7, Ac-DEVD-pNA absorbance 405 nm; D23A/D198A/D206A mutant that cannot self-cleave; activation, % at 8.5 µM; 290 tested, under 10 active;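 active = mean activation above a set limit carried over from the earlier primary screen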;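 also: 0% = DMSO only and 100% = DMSO with added 5 µM PC-7 enzyme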
Starred values were filed as active, the others as inactive; x = no result shown.

SMILES | PME-1 inh | LYPLA1 counter | LYPLA2 inh | procasp3 activ | Fam108B inh | procasp7 counter | PC3 dual counter | Procasp7 act
Cc1c(CCC(=O)NC2CC2)c(=O)oc2c(C)c(O)ccc12 | -0.7 | -1.8 | -1.9 | 28.0* | 0.2 | 26.6* | -29.6 | -36.1
CCCn1c(=N)c(S(=O)(=O)c2ccccc2)cc2c(=O)n3ccccc3nc21 | 2.5 | -0.5 | 0.3 | -26.3 | -2.8 | 42.4* | -30.0 | -33.2
Cc1ccc(C(=O)N(C)Cc2nc3ccccc3c(=O)[nH]2)cc1NC(=O)c1ccco1 | x | x | x | 5.7 | x | 14.4 | x | x
CCN(CC)c1ccc(-c2nn3c(-c4ccccc4OC)nnc3s2)cc1 | 28.4* | 6.5 | 10.7 | -1.3 | 4.5 | 32.6* | -30.6 | -36.0
COc1ccc(C2C3=C(CC(C)(C)CC3=O)Nc3c2c(=O)[nH]c(=O)n3Cc2ccccc2)cc1OC (stereo not given) | -3.9 | -5.6 | -1.1 | 11.7 | 0.5 | 25.6* | -27.1 | -33.8
CC(C)Cn1nc(C(=O)Nc2nnc(C3CC3)s2)c2ccccc2c1=O | 0.1 | -0.5 | -2.7 | 1.0 | x | 2.0 | x | x
O=C(Nc1nccs1)c1cc2c(s1)-c1ccccc1OC2 | -19.1 | -3.1 | -11.2 | 29.6* | -9.7 | 28.2* | -29.0 | -35.3
Cc1c(CCC(=O)NCCCN2CCCC2=O)c(=O)oc2c(C)c(O)ccc12 | -1.9 | 2.0 | 5.7 | 27.6* | -0.8 | 25.8* | -29.9 | -35.5
O=c1c(-c2nnc(SCc3ccc(Cl)cc3Cl)o2)cccn1Cc1ccccc1 | -4.1 | -9.6 | -7.5 | 23.6* | -5.7 | 87.0* | -12.0 | -11.8
O=C1C(Cl)=C(NCCCO)C(=O)c2ccccc21 | 5.6 | 2.2 | 0.1 | -0.9 | -0.3 | 0.8 | x | x
CCC/C(C)=N/NC(=O)c1ccccc1O | -9.6 | -1.7 | -3.7 | 7.7 | -3.4 | 11.2 | x | x
COc1cccc(-c2cc3nc(-c4ccccc4)cc(N4CCC5(CC4)OCCO5)n3n2)c1 | -6.9 | -10.2 | -23.7 | 31.7* | -12.5 | 38.1* | -30.0 | -36.9
Cc1cc(=O)n2nc(N3CCC(C(=O)N4CCN(c5ccccc5)CC4)CC3)sc2n1 | -2.5 | 1.3 | 19.8 | 2.1 | -3.0 | 8.3 | x | x
Cc1ccc(C(C)NC(=O)CSc2ccc(S(=O)(=O)N3CCOCC3)cn2)cc1C (stereo not given) | 11.0 | 1.1 | -2.9 | -10.1 | x | -13.4 | x | x
COc1cc2c(cc1OC)C(C)N(C(=O)c1cc3c(s1)-c1ccccc1OC3)CC2 (stereo not given) | 20.7 | -2.6 | -12.0 | 25.5* | -7.7 | 37.4* | 12.7 | 10.9
Cc1cc(S(=O)(=O)N2CCCC2)ccc1OCC(=O)N1CCOCC1 | 2.5 | -1.7 | -2.6 | 2.4 | -1.7 | 9.6 | x | x
CC(C)CC1(C)NC(=O)N(CC(=O)Nc2ccc3c(c2)CCC3)C1=O (stereo not given) | -8.2 | -2.8 | -1.7 | 2.1 | -0.6 | 5.1 | x | x
CCOc1cccc(CNc2ccc(O)cc2)c1OCc1ccc(Cl)cc1Cl | 23.2 | -1.0 | 11.1 | -4.3 | 16.9 | -15.4 | x | x
CN(C)c1nc(-c2ccccc2)c2cnn(Cc3ccccc3)c2n1 | 4.6 | -2.4 | -2.9 | 18.3 | -5.5 | 34.5* | -28.8 | -36.0
O=C(c1cc2c(s1)-c1ccccc1OC2)N1CCc2ccccc2C1 | 2.1 | -5.8 | -7.9 | 11.7 | -9.6 | 27.3* | 3.1 | 1.8
Cc1ccc(NC(=O)CN2CCN(S(=O)(=O)c3cccs3)CC2)cc1S(=O)(=O)N(C)C | 3.9 | -2.5 | -1.1 | 3.0 | -3.9 | -3.3 | x | x
COc1ccc2[nH]c3c(c2c1)CCN1C(=O)C(CC(=O)NCc2cccc(C(F)(F)F)c2)C[C@H](C(=O)N2CCCCC2)[C@@]31CCc1ccccc1 (stereo not given in full) | x | x | x | -7.3 | x | -10.2 | x | x
CCCNC(=O)c1c(N)n(-c2cc(OC)cc(OC)c2)c2nc3ccccc3nc12 | 5.6 | -3.8 | -7.5 | 114.8* | -2.6 | 28.9* | -28.5 | -35.5
